Rows were chosen to be rich in hits. Some 3.8% of all compounds tested hit in one or more screens of this group.
NPY-Y1 antag: blocks the human neuropeptide Y Y1 receptor; P25929; HEK293-CNG Y1 cells, membrane potential fluorescence; NPY at EC95, then isoproterenol; inhibition, % at 3.6 µM; 200,000 tested, 1% active;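 active = inhibition above the campaign mean inhibition of all tested compounds plus 3 SD, cut at about 20% in these data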;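 also: 0% = DMSO wells given NPY plus isoproterenol and 100% = isoproterenol alone without NPY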
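Material: HEK293 Y1/CNG channel cell line | Also added: NPY (25 nM), isoproterenol (1 µM), Ro 20-1724 (25 µM) | Compound: One concentration, 3.6 µM, in 0.4% DMSO | Schedule: 3 h dye uptake, 1 h room-temperature compound, 45 min post-isoproterenol | Signal: Membrane-potential fluorescent dye readout | Read-out: % inhibition of NPY effect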
NPY Y2 blocker: antagonists of human neuropeptide Y receptor Y2; P49146; NPY-Y2 expressing cells, antagonist mode; inhibition, % at 2.7 µM; 140,000 tested, 0.99% active; AID 793; in the data active = inhibition above about 17%;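 also: 0% = vehicle with agonist challenge and 100% = reference antagonist with challenge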
Target sequence (P49146 whole entry, looked up): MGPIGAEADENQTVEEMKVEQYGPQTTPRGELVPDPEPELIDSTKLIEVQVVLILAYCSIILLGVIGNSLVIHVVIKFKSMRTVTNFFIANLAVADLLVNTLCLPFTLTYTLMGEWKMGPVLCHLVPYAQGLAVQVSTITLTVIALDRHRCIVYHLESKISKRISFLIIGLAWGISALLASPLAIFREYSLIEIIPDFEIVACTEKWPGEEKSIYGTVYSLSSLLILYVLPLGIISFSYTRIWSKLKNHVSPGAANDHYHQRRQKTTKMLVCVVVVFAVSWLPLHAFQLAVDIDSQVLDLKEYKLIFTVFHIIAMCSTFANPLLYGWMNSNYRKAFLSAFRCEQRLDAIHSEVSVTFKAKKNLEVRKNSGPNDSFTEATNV
Insulin prom inh: TRM-6 insulin promoter activity inhibition; TRM-6 cells, insulin promoter-eGFP reporter, imaging; reporter expression induced with tamoxifen; inhibition, % at 2 µM; 130,000 tested, 0.9% active;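 active = inhibition above the mean plus 3 SD, with well images judged a real hit on visual review, cut at about 60% in these data, passing the limit was not always enough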
NPY-Y2 PAM-ag: human NPY-Y2 potentiation or agonism, primary screen. cells expressing NPY-Y2, potentiator/agonist read-out. activation, % at 3.6 µM. 220,000 tested, 0.45% active. AID 1359; in the data active = activation above about 27%;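 also: cells stimulated with NPY near EC25 plus isoproterenol at EC100; 0% = vehicle plus submaximal agonist and 100% = vehicle plus saturating agonist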
NPY-Y1 PAM-ag: potentiators or agonists of human neuropeptide Y receptor Y1; P25929; NPY-Y1 expressing cells, potentiator/agonist activation; activation, % at 3.6 µM; 220,000 tested, 0.37% active; AID 1304; in the data active = activation above about 33%, passing the limit was not always enough;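 also: cells stimulated with NPY at EC10 then isoproterenol at EC100; 0% = low agonist plus stimulus and 100% = saturating agonist plus stimulus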
RAM network inh: inhibitors of the yeast RAM network. S. cerevisiae dse1pr::URA3 reporter, 5-FOA growth OD615, 2 d; analog-sensitive cbk1-as2 kinase mutant strain. inhibition, % at 50 µM. 190,000 tested, 1.8% active. AID 868;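 active = inhibition above a set limit, 3 SD over mean compound inhibition, cut at about 8.4% in these data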;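 also: 0% = DMSO-only wells with no growth and 100% = 10 µM 1-NA-PP1 full growth; inhibition rescues growth on 5-FOA so higher OD means more RAM inhibition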
RAM 5-FOA: restores 5-FOA growth of efflux-deficient yeast; shares compounds with RAM network inh; S. cerevisiae efflux-deficient reporter strain, 5-FOA growth OD615, 2 days; max inhibition, %; 1,200 tested, under 10 active; call rule not given here;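 also: plate controls were vehicle for no effect and reference inhibitor for full effect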
* marks the source's active call; other numbers are inactive results; i = inactive; / = not tested or not shown.

SMILES | NPY-Y1 antag | NPY Y2 blocker | Insulin prom inh | NPY-Y2 PAM-ag | NPY-Y1 PAM-ag | RAM network inh | RAM 5-FOA
COC(=O)c1ccccc1Sc1ncnc2onc(C)c12 | -4 | / | -31 | -7 | -7 | 3 | /
COc1ccc(C(Nc2ccc(S(=O)(=O)NCC3CCCO3)cc2)C(=O)NC(C)(C)C)cc1OC (stereo not given) | 3 | / | / | 3 | 8 | 0 | /
CCOCCCNC(=O)/C(C#N)=C/c1ccc(-c2ccc(S(=O)(=O)N3CCOCC3)cc2)o1 | 3 | 2 | 34 | -5 | -15 | 12* | 3
Cc1ccc(S(=O)(=O)NCCCOC(=O)Nc2ccncc2)cc1 | 2 | 1 | / | -28 | 3 | 0 | /
NC(=O)CSc1cn(Cc2ccc(F)cc2)c2ccccc12 | 3 | / | -22 | 2 | -1 | 4 | /
O=C(O)c1ccc(N2C(=O)CC(SC(=NCc3ccc4c(c3)OCO4)Nc3ccccc3)C2=O)cc1 (stereo not given) | / | / | / | -18 | 1 | / | /
Cc1nc2ccccc2nc1SCC(=O)N1CCC(C)CC1 | 4 | 12 | -20 | -26 | -2 | 0 | /
O=C(O)CC1(O)C(=O)N(Cc2ccccc2)c2ccccc21 (stereo not given) | 0 | / | / | -10 | 6 | 2 | /
N#Cc1nc(Cc2cccc3ccccc23)oc1N1CCCCC1 | -1 | 4 | / | -6 | 22 | 12* | 3
COc1ccc(-c2cc(C(F)(F)F)nc(SCCC(=O)Nc3cc(C)on3)n2)cc1 | 7 | 4 | / | -1 | -13 | 3 | /
O=C(c1cnc(-c2ccccc2)s1)c1ccc(Cl)cc1Cl | 5 | -1 | -20 | -4 | -12 | 13* | 2
Cc1ccc(S(=O)(=O)N(CCC(=O)Nc2ccc(OC(F)(F)F)cc2)c2ccccc2)cc1 | 5 | 5 | 19 | -1 | -2 | 16* | 2
COc1cccc(CNC(=O)CNC(=S)N(Cc2ccccc2)Cc2ccccc2F)c1 | 7 | / | 4 | -14 | -14 | 12* | 2
S=C(NCCC(c1ccccc1)c1ccccc1)Nc1cccc(Cl)c1 | -3 | 4 | 7 | -4 | -22 | 14* | 5
CCOC(=O)Cc1nn(Cc2nc(-c3ccc(C)cc3)cs2)c(=O)c2ccccc12 | / | / | / | 9 | 9 | / | /
O=C(CNC(=S)N(Cc1ccccc1)Cc1ccccc1F)NCc1ccc(Cl)cc1 | -4 | / | -53 | 7 | 21 | 16* | 2
N#C/C(=C\C1=C(N2CCOCC2)C(=C/c2cccc([N+](=O)[O-])c2)/CC1)C(=O)Nc1ccccc1F | 0 | 0 | i | -16 | -17 | 11* | 3
CC(C)(C)C1CCC(=NNc2nc3ccccc3[nH]2)CC1 (stereo not given) | 2 | / | / | -10 | -14 | 1 | /
O=C(OCc1ccccc1F)c1ccc2c(c1)-c1ccccc1C2=O | -1 | 2 | / | -3 | 2 | 13* | 3
COc1ccc(/C=C/C(=O)c2ccc(OC)cc2OC)c(OC)c1 | -3 | / | / | -29 | -17 | 14* | 2
Cc1cccc2cc(CN(Cc3ccccc3)C(=O)N3CCOCC3)c3nnnn3c12 | 6 | 1 | -148 | 12 | 11 | / | /
C=CCNC(=O)c1ccccc1NC(=O)Cc1ccccc1[N+](=O)[O-] | 2 | 2 | / | 9 | -4 | 0 | /
CCCCCCCCNC(=O)c1cccnc1SCC(=O)Nc1ccccc1OC | 1 | 10 | -31 | 8 | -4 | 12* | 1
CCS(=O)(=O)c1ccc(-c2csc(-c3ccc(Cl)cc3)n2)c(Cl)c1Cl | -4 | 0 | 48 | -2 | -17 | 12* | 3
CCCSc1nc(SCC(=O)NCc2ccccc2)c2c3c(sc2n1)COC(C)(CC)C3 (stereo not given) | -2 | 2 | -2 | -2 | -14 | 12* | 2
Nc1nc(SCC(=O)Nc2ccccc2)[nH]c(=O)c1-c1ccccc1 | 4 | 1 | 6 | 5 | -3 | 5 | /
O=C(CCC1CCCCC1)Nc1ccccc1-c1ccccc1 | 1 | 2 | 16 | -15 | -30 | 25* | 5
O=[N+]([O-])c1ccc(C2CCCC/C2=N/OCc2ccc(F)cc2)c([N+](=O)[O-])c1 (stereo not given) | 12 | 12 | 40 | -15 | -15 | 13* | 1
Cc1ccc(Cl)cc1N1CCN(C(=S)NCCc2ccccc2)CC1 | 8 | / | 6 | 10 | 4 | 13* | 3
C/C(=N/NC(=O)c1ccoc1C)c1ccc(NC(=O)C2CCCC2)cc1 | 2 | 0 | 7 | 1 | -20 | 1 | /
